Data reported in ChEMBL document CHEMBL1649569, “oqxAB encoding a multidrug efflux pump in human clinical isolates of Enterobacteriaceae” (2009).

What was measured:
Klebsiella pneumoniae [1] = assay: Antibacterial activity against Klebsiella pneumoniae isolate 2-54 by Etest method
Escherichia coli [2] = assay: Antibacterial activity against Escherichia coli isolate 5-56 by Etest method
Klebsiella pneumoniae [3] = assay: Antibacterial activity against Klebsiella pneumoniae isolate 4-13 harboring aac(6')Ib-cr gene by Etest method
Escherichia coli [4] = assay: Antibacterial activity against Escherichia coli isolate 4-69 by Etest method
Klebsiella pneumoniae [5] = assay: Antibacterial activity against Klebsiella pneumoniae isolate 5-80 by Etest method
Klebsiella pneumoniae [6] = assay: Antibacterial activity against Klebsiella pneumoniae isolate 6-49 by Etest method
Escherichia coli [7] = assay: Antibacterial activity against Escherichia coli isolate 1-12 by Etest method
Escherichia coli [8] = assay: Antibacterial activity against Escherichia coli isolate 4-78 by Etest method
Klebsiella pneumoniae [9] = assay: Antibacterial activity against Klebsiella pneumoniae isolate 3-45 by Etest method
Escherichia coli [10] = assay: Antibacterial activity against Escherichia coli isolate 5-59 harboring qepA gene by Etest method
Klebsiella pneumoniae [11] = assay: Antibacterial activity against Klebsiella pneumoniae isolate 4-39 by Etest method
Klebsiella pneumoniae [12] = assay: Antibacterial activity against Klebsiella pneumoniae isolate 4-38 harboring aac(6')Ib-cr gene by Etest method
Klebsiella pneumoniae [13] = assay: Antibacterial activity against Klebsiella pneumoniae isolate 5-22 by Etest method
Escherichia coli [14] = assay: Antibacterial activity against Escherichia coli isolate 5-56 by broth dilution method; format: functional
How it was run: (§1)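 MIC by broth dilution in LB broth against human clinical Enterobacteriaceae isolates, with strains characterised by PCR for oqxA/oqxB and other plasmid-mediated quinolone resistance genes.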

Klebsiella pneumoniae [15] = assay: Antibacterial activity against Klebsiella pneumoniae isolate 4-39 by broth dilution method; format: functional
How it was run: (§2)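 Clinical isolates tested by broth dilution in LB broth, with the MIC read as the end-point.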

Escherichia coli [16] = assay: Antibacterial activity against Escherichia coli isolate 5-65 by broth dilution method; format: functional; how it was run: as §1
Klebsiella pneumoniae [17] = assay: Antibacterial activity against Klebsiella pneumoniae isolate 5-22 by broth dilution method; format: functional; how it was run: as §2
Escherichia coli [18] = assay: Antibacterial activity against Escherichia coli isolate 4-69 by broth dilution method; format: functional; how it was run: as §1
Klebsiella pneumoniae [19] = assay: Antibacterial activity against Klebsiella pneumoniae isolate 5-80 by broth dilution method; format: functional; how it was run: as §2
Klebsiella pneumoniae [20] = assay: Antibacterial activity against Klebsiella pneumoniae isolate 4-38 harboring aac(6')Ib-cr gene by broth dilution method; format: functional; how it was run: as §1
Escherichia coli [21] = assay: Antibacterial activity against azide-resistant Escherichia coli J53 by broth dilution method
Klebsiella pneumoniae [22] = assay: Antibacterial activity against Klebsiella pneumoniae isolate 2-54 by broth dilution method; format: functional; how it was run: as §2
Escherichia coli [23] = assay: Antibacterial activity against Escherichia coli ATCC 25922 by broth dilution method; format: functional
Klebsiella pneumoniae [24] = assay: Antibacterial activity against Klebsiella pneumoniae isolate 6-49 by broth dilution method; format: functional; how it was run: as §2
Escherichia coli [25] = assay: Antibacterial activity against Escherichia coli isolate 4-78 by broth dilution method; format: functional; how it was run: as §1
Klebsiella pneumoniae [26] = assay: Antibacterial activity against Klebsiella pneumoniae isolate 3-51 by broth dilution method; format: functional; how it was run: as §2
Enterobacter cloacae [27] = assay: Antibacterial activity against Enterobacter cloacae isolate 1-40 by broth dilution method; format: functional; how it was run: as §2
Escherichia coli [28] = assay: Antibacterial activity against Escherichia coli isolate 5-59 harboring qepA gene by broth dilution method; format: functional; how it was run: as §1
Enterobacter cloacae [29] = assay: Antibacterial activity against Enterobacter cloacae isolate 4-11 by broth dilution method; format: functional; how it was run: as §2
Enterobacter cloacae [30] = assay: Antibacterial activity against Enterobacter cloacae isolate 6-4 by broth dilution method; format: functional; how it was run: as §2
Klebsiella pneumoniae [31] = assay: Antibacterial activity against Klebsiella pneumoniae isolate 1-68 by broth dilution method; format: functional; how it was run: as §2
Klebsiella pneumoniae [32] = assay: Antibacterial activity against Klebsiella pneumoniae isolate 4-13 harboring aac(6')Ib-cr gene by broth dilution method; format: functional; how it was run: as §1
Escherichia coli [33] = assay: Antibacterial activity against Escherichia coli isolate 1-12 by broth dilution method; format: functional; how it was run: as §2
Enterobacter cloacae [34] = assay: Antibacterial activity against Enterobacter cloacae isolate 1-26 by broth dilution method; format: functional; how it was run: as §2
Enterobacter cloacae [35] = assay: Antibacterial activity against Enterobacter cloacae isolate 1-39 by broth dilution method; format: functional; how it was run: as §2
Enterobacter cloacae [36] = assay: Antibacterial activity against Enterobacter cloacae isolate 1-3 by broth dilution method; format: functional; how it was run: as §2
Escherichia coli [37] = assay: Antibacterial activity against Escherichia coli isolate 4-67 by broth dilution method; format: functional; how it was run: as §1
Klebsiella pneumoniae [38] = assay: Antibacterial activity against Klebsiella pneumoniae isolate 3-45 by broth dilution method; format: functional; how it was run: as §2

Measured: MIC

O=C(O)c1cn(C2CC2)c2cc(N3CCNCC3)c(F)cc2c1=O [CIPROFLOXACIN]
3 µg/mL: Klebsiella pneumoniae [5]
> 32 µg/mL: Escherichia coli [2] | Klebsiella pneumoniae [3] | Escherichia coli [4] | Klebsiella pneumoniae [6] | Escherichia coli [7] | Escherichia coli [8] | Escherichia coli [10] | Klebsiella pneumoniae [12]
0.064 µg/mL: Klebsiella pneumoniae [11] | Klebsiella pneumoniae [13]
0.023 µg/mL: Klebsiella pneumoniae [1] | Klebsiella pneumoniae [9]

Cc1c(C(=O)NCCO)[n+]([O-])c2ccccc2[n+]1[O-] [OLAQUINDOX]
16 µg/mL: Escherichia coli [14] | Klebsiella pneumoniae [15] | Escherichia coli [16] | Escherichia coli [18] | Escherichia coli [25] | Klebsiella pneumoniae [26] | Escherichia coli [28] | Enterobacter cloacae [30] | Escherichia coli [37] | Klebsiella pneumoniae [38]
128 µg/mL: Enterobacter cloacae [27] | Enterobacter cloacae [34] | Enterobacter cloacae [35]
32 µg/mL: Enterobacter cloacae [29]
> 256 µg/mL: Klebsiella pneumoniae [19] | Klebsiella pneumoniae [20] | Klebsiella pneumoniae [24] | Klebsiella pneumoniae [32]
64 µg/mL: Enterobacter cloacae [36]
8 µg/mL: Klebsiella pneumoniae [17] | Escherichia coli [21] | Klebsiella pneumoniae [22] | Escherichia coli [23] | Klebsiella pneumoniae [31]
256 µg/mL: Escherichia coli [33]
